Compound activity (PubChem)
T cell HTS: modulators of CD8 T cell-vesicle binding, primary screen, mouse 2C CD8+ T cells, flow cytometry; 2C CD8+ T cell-vesicle binding; hits give low values; response (vesicle binding), % at 7 µM; 0.068% of 330,000 active;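 active = response, share of CD8 T cells binding vesicles, and their 90th percentile fluorescence all below set limits, cut at about 80% in these data, passing the limit was not always enough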;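 note: values below 100% mean blocked vesicle binding to the CD8+ T cells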
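Incubation: binding step 1.5 h, 37 °C, antibody labelling 20 min, ice; system: murine 2C transgenic CD8+ T lymphocytes; technique: cytometric PE anti-B7-1 and Alexa647 anti-CD8 signals after 1% paraformaldehyde fixation; also added: QL9-charged Drosophila Ld/ICAM-1/B7-1 vesicles; control set: naked versus QL9-loaded vesicles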
Rtt109 Vps75: inhibitors of C. albicans Rtt109/Vps75 HAT, primary screen, biochemical, ThioGlo CoA-SH fluorescence, plate reader. 0.16% of 330,000 active. purified Rtt109/Vps75, 4 h. inhibition, % at 34.9 µM. Histone acetyltransferase RTT109 (Candida albicans (strain SC5314 / ATCC MYA-2876)), …;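 active = inhibition of at least 50% in every replicate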
Target sequence (Q5AAJ8 whole entry, looked up): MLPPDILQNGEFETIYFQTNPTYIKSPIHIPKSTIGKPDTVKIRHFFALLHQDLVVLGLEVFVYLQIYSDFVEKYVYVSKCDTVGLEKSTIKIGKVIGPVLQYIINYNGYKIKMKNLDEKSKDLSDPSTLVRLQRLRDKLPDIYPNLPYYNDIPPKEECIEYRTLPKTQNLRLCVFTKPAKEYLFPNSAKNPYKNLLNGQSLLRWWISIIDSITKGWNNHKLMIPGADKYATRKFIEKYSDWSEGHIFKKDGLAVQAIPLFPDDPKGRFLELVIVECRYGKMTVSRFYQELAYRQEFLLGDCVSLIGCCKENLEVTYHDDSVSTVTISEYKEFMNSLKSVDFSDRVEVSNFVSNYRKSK
GASC-1 inh: inhibitors of GASC-1 histone demethylase, primary screen, biochemical, fluorescence, DELFIA europium; Lysine-specific demethylase 4C (Homo sapiens), Q9H3R0; GST-JMJD2C(1-420) H3K9me3 demethylation; inhibition, % at 2.35 µM; 0.069% of 330,000 active; AID 2099, 2009;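 active = more than half of a compound's replicate wells show inhibition beyond 50%, single wells judged on their own value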;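 note: signal counts dimethyl H3K9 product captured on neutravidin plate; 0% = median of DMSO wells and 100% = 0.3 times that DMSO median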
NR3A LBD binder: binders of NR3A ligand-binding domain, primary screen, biophysical, differential scanning fluorimetry, uHTS | Glutamate receptor ionotropic, NMDA 3A (GRIN3A) ligand-binding domain | NR3A LBD differential scanning fluorimetry, Tm shift; 0% = protein alone, 100% = glycine-bound protein | Tm shift relative to glycine control, % at 25 µM | 2.5% of 340,000 active | AID 1259313, 2017;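 active = melting temperature shift of at least 10% of the positive control shift, at one fixed dose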
Numbers without * were called inactive; i = inactive; ? = inconclusive; nt = no result shown; + = active, no number. A selection: hits, their analogues and other compounds. The true share with any hit is near 2.8%.

SMILES	T cell HTS	Rtt109 Vps75	GASC-1 inh	NR3A LBD binder
COc1ccc2nc3ccccc3[n+]([O-])c2c1	nt	0.9	nt	2.1
COc1ccc(Nc2nc(-c3ccccc3)c(C(=O)Nc3cccnc3)s2)cc1	473.5	-5.2	26.2	18.8*
CC(C)(CC(=O)c1ccccc1)CC(=O)c1ccccc1	nt	-2.6	nt	2.6
COc1cc(CCNC2=CC(=O)c3ncccc3C2=O)ccc1O	nt	3.0	nt	1.7
Cc1ccc(C(C)C)c(OCc2ccc(C(=O)N/N=C/c3ccc(O)cc3O)cc2)c1	332.2	-3.1	10.3	26.0*
CCC(=O)c1ccc(OCC(=O)OCC(=O)Nc2cccc(S(=O)(=O)N3CCOCC3)c2)cc1	nt	-1.9	nt	1.8
CCN(CC)S(=O)(=O)c1cc(C(=O)OCC(=O)Nc2cccc(Br)c2)ccc1F	255.2	-3.0	3.1	18.4*
Cc1c(C(=O)NC(=S)NCC(C)C)oc2ccccc12	523.1	2.2	1.8	17.9*
CCN(C(=O)CSc1nc2scc(-c3ccccc3)c2c(=O)n1N)C1CCS(=O)(=O)C1 (stereo not given)	nt	-4.5	nt	-0.3
COc1cccc(OC)c1C(=O)Nc1nc(COc2ccccc2)cs1	217.8	-4.4	2.7	22.6*
O=C(NCc1ccccc1)c1nc(S(=O)(=O)Cc2ccccc2)ncc1Cl	549.3	?	-42.9	3.0
N#Cc1c(NC(=O)CN2C(=O)c3ccccc3C2=O)oc(-c2ccccc2)c1-c1ccccc1	318.3	3.0	1.2	17.0*
NC(=O)NC(=O)COC(=O)c1cccc(NS(=O)(=O)/C=C/c2ccccc2)c1	463.7	-14.0	0.9	-0.4
COC(=O)[C@H](Cc1ccccc1)NC(=O)NCC1CCCO1 (stereo not given in full)	450.3	-3.1	0.7	14.2*
COc1cc2ccccc2cc1C(=O)N/N=C/c1cccnc1	152.9	1.9	5.7	82.9*
COc1cccc(NC(=O)C(NCC(C)(C)CN(C)C)c2ccccc2)c1 (stereo not given)	807.0	6.2	67.2	1.9
COc1ccc(C2=NOC(Cn3nc(C(=O)NCc4cccc(C(F)(F)F)c4)cc3-c3ccccc3)C2)cc1 (stereo not given)	414.2	-4.5	11.3	-0.6
CCC(CNC(=O)c1c(C)nn(-c2ccccc2)c1Cl)c1ccccc1 (stereo not given)	204.1	1.9	2.6	-2.3
O=C(Cc1cccc2ccccc12)N1CCCc2ccccc21	164.5	13.6	57.6*	2.6
CC(Sc1nnc(-c2ccco2)n1C)C(=O)Nc1nccs1 (stereo not given)	54.5	4.1	28.7	20.8*
CCCCCCn1c(=O)c(-c2ccccc2)c(O)c2ccccc21	541.1	4.3	9.3	12.2*
CS(=O)(=O)c1ccc2nc(NC(=O)c3cc([N+](=O)[O-])cc([N+](=O)[O-])c3)sc2c1	167.2	-3.0	-0.3	-5.8
CCCCc1ccc(NC(=S)NCc2cccc(OC)c2)cc1	242.0	nt	3.7	11.0*
O=C(Nc1ccc(F)cc1)c1ccccc1	573.6	0.7	-2.1	15.7*
CCOC(=O)C1=C(CS(=O)(=O)c2ccc(F)cc2)NC(=O)NC1c1ccc(O)c(O)c1 (stereo not given)	i	?	-3.1	1.3
SMILES	T cell HTS	Rtt109 Vps75	GASC-1 inh	NR3A LBD binder
CC(C)Cc1ccc(C(C)C(=O)OCC(=O)c2c[nH]c3ccccc23)cc1 (stereo not given)	366.8	-21.0	-4.7	22.7*
COc1ccc(NC(=O)Nc2cccc([N+](=O)[O-])c2)cc1Cl	264.2	3.0	4.9	31.8*
CN(CC(=O)Nc1cccc(F)c1)C(=O)c1cccc2ccccc12	274.6	-1.0	3.7	-2.2
CCOC(=O)Nc1c(Cl)n(C)c(=O)n(C)c1=O	305.7	-8.1	6.8	10.6*
N#C/C(=C\c1ccccc1[N+](=O)[O-])c1nc(C2CC2)cs1	257.0	1.0	7.6	15.8*
CCc1nc(SCC(=O)N2CCCCC2)c2c(=O)n(C)c(=O)n(C)c2n1	475.5	-1.3	2.7	0.3
COc1cc(C(=O)Nc2sc3c(c2C(=O)O)CCC(C)C3)cc(OC)c1OC (stereo not given)	0.0	-14.1	-47.6	0.6
O=C1CC(=O)N(Cc2cccs2)C(=O)N1	302.6	1.5	4.9	-1.1
